Experimental data reported in ChEMBL document CHEMBL1649387, “Synthesis and evaluation of quinonoid compounds against tumor cell lines” (Eur J Med Chem, 2011).

What was measured:
PBMC = assay: Cytotoxicity against human PBMC cells after 72 hrs by Alamar Blue assay; type: cell-based
SF-295 [1] = assay: Cytotoxicity against human SF295 cells after 72 hrs by MTT assay; type: functional, cell-based; settings: SF-295, 72 h
MDA-MB-435 [2] = assay: Cytotoxicity against human MDA-MB-435 cells after 72 hrs by MTT assay; type: functional, cell-based; settings: MDA-MB-435, 72 h
HL-60 [3] = assay: Cytotoxicity against human HL60 cells after 72 hrs by MTT assay; type: functional, cell-based; settings: HL-60, 72 h
HCT-8 [4] = assay: Cytotoxicity against human HCT8 cells after 72 hrs by MTT assay; type: functional, cell-based; settings: HCT-8, 72 h
HCT-8 [5] = assay: Induction of apoptosis in human HCT8 cells assessed as apoptotic nuclei at 5 uM after 24 hrs by acridine orange/ethidium bromide staining based fluorescence microscopy; type: functional
Outline: (§1)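 Cells exposed 24 h, with or without 24 h pretreatment with 1-bromoheptane. Cell suspension mixed with acridine orange/ethidium bromide (each 100 in PBS) and spread on slide. 300 cells counted per point by fluorescence microscopy to give % apoptotic cells. Mean ± S.E.M. of three experiments.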

MDA-MB-435 [6] = assay: Induction of apoptosis in human MDA-MB-435 cells assessed as apoptotic nuclei at 5 uM after 24 hrs by acridine orange/ethidium bromide staining based fluorescence microscopy; type: functional; outline: as §1
SF-295 [7] = assay: Induction of apoptosis in human SF295 cells assessed as apoptotic nuclei at 5 uM after 24 hrs by acridine orange/ethidium bromide staining based fluorescence microscopy in presence of 1-bromoheptane; type: functional; outline: as §1
MDA-MB-435 [8] = assay: Induction of apoptosis in human MDA-MB-435 cells assessed as apoptotic nuclei at 5 uM after 24 hrs by acridine orange/ethidium bromide staining based fluorescence microscopy in presence of 1-bromoheptane; type: functional; outline: as §1
HL-60 [9] = assay: Induction of apoptosis in human HL60 cells assessed as apoptotic nuclei at 5 uM after 24 hrs by acridine orange/ethidium bromide staining based fluorescence microscopy; type: functional; outline: as §1
HL-60 [10] = assay: Induction of apoptosis in human HL60 cells assessed as apoptotic nuclei at 5 uM after 24 hrs by acridine orange/ethidium bromide staining based fluorescence microscopy in presence of 1-bromoheptane; type: functional; outline: as §1
HCT-8 [11] = assay: Induction of apoptosis in human HCT8 cells assessed as apoptotic nuclei at 5 uM after 24 hrs by acridine orange/ethidium bromide staining based fluorescence microscopy in presence of 1-bromoheptane; type: functional; outline: as §1
SF-295 [12] = assay: Induction of apoptosis in human SF295 cells assessed as apoptotic nuclei at 5 uM after 24 hrs by acridine orange/ethidium bromide staining based fluorescence microscopy; type: functional; outline: as §1

Structure (SMILES)	IC50 (PBMC) [µM]	IC50 (SF-295 [1]) [µM]	IC50 (MDA-MB-435 [2]) [µM]	IC50 (HL-60 [3]) [µM]	IC50 (HCT-8 [4]) [µM]	Activity (HCT-8 [5]) [%]	Activity (MDA-MB-435 [6]) [%]	Activity (SF-295 [7]) [%]	Activity (MDA-MB-435 [8]) [%]	Activity (HL-60 [9]) [%]	Activity (HL-60 [10]) [%]	Activity (HCT-8 [11]) [%]	Activity (SF-295 [12]) [%]
CC(C)CCC1=C(O)C(=O)C2=C(CCCC2)C1=O	> 20.1	> 20.1	> 20.1	> 20.1	> 20.1								
CC1=C(OC2(C)C(=O)c3ccccc3C2=O)C(=O)c2ccccc2C1=O	> 14.4	> 14.4	> 14.4	> 14.4	> 14.4								
CC(C)=CCC1=C(OC2(CC=C(C)C)C(=O)C(=O)c3ccccc3C2=O)C(=O)c2ccccc2C1=O (stereo not given)	> 10.4	> 10.4	> 10.4	> 10.4	9.76	8.52	4.72	7.3	5.82	11.17	8.46	9.16	11.45
CC1(C)OC2C(=O)c3ccccc3C(=O)C2[C@@H](N=[N+]=[N-])[C@@H]1Br (stereo not given in full)	11.3	13.8	3.97	5.68	12.4								
O=C1c2ccccc2C(=O)c2c1ccc1nc(-c3ccc(O)cc3)[nH]c21	> 14.7	> 14.7	> 14.7	> 14.7	> 14.7	8.51	9.56	10.18	13.07	10.7	14.26	11.16	5.93
O=C1c2ccccc2C(=O)c2c1ccc1nc(-c3ccc(F)cc3)[nH]c21	> 14.6	> 14.6	> 14.6	> 14.6	> 14.6								
O=C1c2ccccc2C(=O)c2c1ccc1nc(-c3ccccc3)[nH]c21	> 15.4	> 15.4	> 15.4	> 15.4	> 15.4	10.35	9.02	9.17	11.44	12.59	8.37	8.11	7.32
CC(C)CC1=C(O)C(=O)C2=C(CCCC2)C1=O	> 21.4	> 21.4	> 21.4	> 21.4	> 21.4								
O=C1c2ccccc2C(=O)c2c1ccc1nc(-c3cccc(O)c3)[nH]c21	> 14.7	> 14.7	> 14.7	> 14.7	> 14.7	12.73	12.51	9.66	13.75	10.49	8.17	7.25	13.51
CC(C)CC1=C(OC2(CC(C)C)C(=O)C(=O)C3=C(CCCC3)C2=O)C(=O)C2=C(CCCC2)C1=O (stereo not given)	> 10.7	> 10.7	> 10.7	> 10.7	> 10.7								
COc1ccc(-c2cn([C@H]3C4=C(OC(C)(C)[C@@H]3Br)c3ccccc3C(=O)C4=O)nn2)cc1	2.52	3.01	1.92	1.88	3.21								
CC(C)CC1=C(OC2(CC(C)C)C(=O)C(=O)c3ccccc3C2=O)C(=O)c2ccccc2C1=O (stereo not given)	> 10.9	> 10.9	> 10.9	> 10.9	> 10.9								
Cc1ccc(-c2nc3ccc4c(c3[nH]2)C(=O)c2ccccc2C4=O)cc1	> 14.8	> 14.8	> 14.8	> 14.8	> 14.8	8.72	7.49	4.17	12.27	5.27	9.62	9.31	5.82
